Source: ChEMBL document CHEMBL4842372, “Discovery of ARD-2585 as an Exceptionally Potent and Orally Active PROTAC Degrader of Androgen Receptor for the Treatment of Advanced Prostate Cancer” (J Med Chem, 2021)
pIC50: −log10 of the molar value. The source made the active and inactive calls. The rule behind the calls is not given here.

Experiments:
[1] = target: Protein cereblon/Androgen receptor (Homo sapiens, UniProt P10275+Q96SW2); test: Protac activity at CRBN/AR in human VCaP cells assessed as AR degradation after 24 hrs by Western blot analysis; type: cell-based
Chain of Protein cereblon/Androgen receptor (Homo sapiens, UniProt P10275+Q96SW2) (P10275 whole entry): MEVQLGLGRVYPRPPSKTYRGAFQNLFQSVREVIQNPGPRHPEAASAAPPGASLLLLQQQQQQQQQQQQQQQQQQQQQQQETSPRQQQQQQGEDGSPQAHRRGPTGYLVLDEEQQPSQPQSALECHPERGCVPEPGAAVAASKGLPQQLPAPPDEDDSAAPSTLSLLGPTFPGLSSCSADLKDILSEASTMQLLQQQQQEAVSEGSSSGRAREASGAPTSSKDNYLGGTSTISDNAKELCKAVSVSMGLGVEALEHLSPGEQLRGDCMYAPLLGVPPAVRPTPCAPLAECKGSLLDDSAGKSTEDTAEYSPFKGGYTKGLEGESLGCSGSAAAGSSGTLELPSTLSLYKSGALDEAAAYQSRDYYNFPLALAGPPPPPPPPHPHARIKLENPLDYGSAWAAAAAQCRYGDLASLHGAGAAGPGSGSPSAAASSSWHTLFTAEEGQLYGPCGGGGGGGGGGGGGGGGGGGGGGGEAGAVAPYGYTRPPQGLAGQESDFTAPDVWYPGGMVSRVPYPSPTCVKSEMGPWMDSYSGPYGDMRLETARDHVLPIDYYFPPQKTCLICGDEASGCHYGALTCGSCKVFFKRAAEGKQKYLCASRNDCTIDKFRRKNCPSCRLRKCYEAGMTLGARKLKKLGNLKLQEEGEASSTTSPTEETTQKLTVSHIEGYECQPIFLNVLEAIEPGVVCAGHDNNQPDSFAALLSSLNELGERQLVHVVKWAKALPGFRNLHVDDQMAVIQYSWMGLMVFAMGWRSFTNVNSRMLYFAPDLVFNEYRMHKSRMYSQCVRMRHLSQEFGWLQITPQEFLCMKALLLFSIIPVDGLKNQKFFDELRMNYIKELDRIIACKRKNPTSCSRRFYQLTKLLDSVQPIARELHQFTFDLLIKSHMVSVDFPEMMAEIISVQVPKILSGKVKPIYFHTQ
Chain of Protein cereblon/Androgen receptor (Homo sapiens, UniProt P10275+Q96SW2) (Q96SW2 whole entry): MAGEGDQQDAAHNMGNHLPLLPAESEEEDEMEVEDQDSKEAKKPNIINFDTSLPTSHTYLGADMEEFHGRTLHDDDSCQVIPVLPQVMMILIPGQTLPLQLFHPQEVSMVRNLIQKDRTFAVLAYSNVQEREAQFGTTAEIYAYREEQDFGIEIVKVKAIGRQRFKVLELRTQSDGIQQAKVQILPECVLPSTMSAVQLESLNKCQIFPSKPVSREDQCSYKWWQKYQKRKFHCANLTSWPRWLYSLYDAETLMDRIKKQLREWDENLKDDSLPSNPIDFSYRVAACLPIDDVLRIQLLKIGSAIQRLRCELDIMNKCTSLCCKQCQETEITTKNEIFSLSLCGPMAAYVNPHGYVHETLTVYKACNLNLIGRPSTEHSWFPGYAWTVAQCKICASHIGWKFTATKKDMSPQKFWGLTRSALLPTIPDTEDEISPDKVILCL

[2] = Half life in SCID mouse at 1 mg/kg, iv by LC-MS/MS analysis; type: ADME, organism-based; details: in vivo
Method in brief: (§1)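 Male mice were given a single intravenous dose. Plasma drug levels were measured by a validated LC–MS/MS method (C18 column, 0.1% formic acid water/acetonitrile gradient, 0.4 mL/min). Parameters came from noncompartmental analysis.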

[3] = AUC (0 to t) in SCID mouse at 1 mg/kg, iv by LC-MS/MS analysis; type: ADME, organism-based; set-up: dose 1 mg/kg; details: in vivo; method in brief: as §1
[4] = Volume of distribution at steady state in SCID mouse at 1 mg/kg, iv by LC-MS/MS analysis; type: ADME, organism-based; details: in vivo, read-out: Vdss
Method in brief: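 Male mice were used, three sacrificed per time-point, with 300 μL blood collected and plasma stored at −80 °C. Drug was quantified by a validated LC–MS/MS method on a C18 column with a 0.1% formic acid water/acetonitrile gradient at 0.4 mL/min. PK parameters were derived by noncompartmental analysis.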

[5] = Tmax in SCID mouse at 3 mg/kg, po by LC-MS/MS analysis; type: ADME, organism-based; details: in vivo
Method in brief: (§2)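 Nontumor-bearing male mice were given a single oral gavage dose in 100% PEG200. Three mice were sacrificed per time point, and 300 μL blood was taken from each for plasma, stored at −80 °C. Drug was quantified by LC–MS/MS on a C18 column with a 0.1% formic acid water/acetonitrile gradient at 0.4 mL/min. Parameters came from noncompartmental analysis.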

[6] = Half life in SCID mouse at 3 mg/kg, po by LC-MS/MS analysis; type: ADME, organism-based; details: in vivo; method in brief: as §2
[7] = Cmax in SCID mouse at 3 mg/kg, po by LC-MS/MS analysis; type: ADME, organism-based; set-up: route oral, dose 3 mg/kg; details: in vivo; method in brief: as §2
[8] = AUC (0 to t) in SCID mouse at 3 mg/kg, po by LC-MS/MS analysis; type: ADME, organism-based; set-up: dose 3 mg/kg; details: in vivo; method in brief: as §2
[9] = Oral bioavailability in SCID mouse at 3 mg/kg by LC-MS/MS analysis; type: ADME, organism-based; details: in vivo
VCaP [10] = test: Growth inhibition of human VCaP cells assessed as cell viability by WST-8 assay; type: functional, cell-based
LNCaP = test: Growth inhibition of human LNCaP cells carrying AR T878A mutant assessed as cell viability by WST-8 assay; type: functional, cell-based
VCaP [11] = test: Antitumor activity against human VCaP cells xenografted in CB17:SCID mouse assessed as reduction in AR protein level in tumor at 20 mg/kg, po measured for 6 to 24 hrs by Western blot analysis; type: functional, organism-based; details: time 6-24 hrs
Method in brief: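 VCaP xenografts in male CB17 SCID mice grown to about 200 mm3; single oral gavage dose of 20 mg/kg in 100% PEG200; tumors collected at 6 and 24 h, RIPA lysates blotted for AR with GAPDH as loading control, band intensity normalised to loading control.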

[12] = Drug distribution in plasma of CB17:SCID mouse xenografted with human VCaP cells at 20 mg/kg, po measured at 6 hrs by LCMS analysis; type: ADME, organism-based
Method in brief: (§3)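 Tumor-bearing male CB17 SCID mice (VCaP xenografts) given one 20 mg/kg oral dose in 100% PEG200, three mice per time point; plasma, tumor, liver, kidney, prostate and heart taken at 1, 6 and 24 h; tissues homogenised in water/acetonitrile, protein precipitated with cold acetonitrile, drug quantified by LC–MS/MS; ratios are tissue over plasma level.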

[13] = Drug distribution in plasma of CB17:SCID mouse xenografted with human VCaP cells at 20 mg/kg, po measured at 24 hrs by LCMS analysis; type: ADME, organism-based; method in brief: as §3
[14] = Drug distribution in prostate gland of CB17:SCID mouse xenografted with human VCaP cells at 20 mg/kg, po measured at 6 hrs by LCMS analysis; type: ADME, organism-based; details: read-out: Drug uptake; method in brief: as §3
[15] = Drug distribution in prostate gland of CB17:SCID mouse xenografted with human VCaP cells at 20 mg/kg, po measured at 24 hrs by LCMS analysis; type: ADME, organism-based; details: read-out: Drug uptake; method in brief: as §3
[16] = Drug distribution in tumor of CB17:SCID mouse xenografted with human VCaP cells at 20 mg/kg, po measured at 6 hrs by LCMS analysis; type: ADME, organism-based, Neoplasm; details: read-out: Drug uptake; method in brief: as §3
[17] = Drug distribution in tumor of CB17:SCID mouse xenografted with human VCaP cells at 20 mg/kg, po measured at 24 hrs by LCMS analysis; type: ADME, organism-based, Neoplasm; details: read-out: Drug uptake; method in brief: as §3
VCaP [18] = test: Antitumor activity against human VCaP cells xenografted in CB17:SCID mouse assessed as reduction in AR protein level in tumor at 10 mg/kg, po for 3 days measured at 3 hrs by Western blot analysis; type: functional; details: 72 h, time 3 day
Method in brief: (§4)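 Male CB17 SCID mice bearing subcutaneous VCaP tumors (5 × 10^6 cells in Matrigel); dosed by oral gavage in 100% PEG200 at 10 mg/kg daily for 3 days; tumors harvested 3, 6 and 24 h post-dose, lysed in RIPA, Western blot for AR with GAPDH loading control, bands quantified by densitometry relative to loading control.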

VCaP [19] = test: Antitumor activity against human VCaP cells xenografted in CB17:SCID mouse assessed as reduction in AR protein level in tumor at 10 mg/kg, po for 3 days measured at 6 hrs by Western blot analysis; type: functional; details: 72 h, time 3 day; method in brief: as §4
VCaP [20] = test: Antitumor activity against human VCaP cells xenografted in CB17:SCID mouse assessed as reduction in AR protein level in tumor at 10 mg/kg, po for 3 days measured at 24 hrs by Western blot analysis; type: functional; details: 72 h, time 3 day; method in brief: as §4
[21] = target: Protein cereblon/Androgen receptor (Homo sapiens, UniProt P10275+Q96SW2, T878A); details: lncap
Chain of Protein cereblon/Androgen receptor (Homo sapiens, UniProt P10275+Q96SW2, T878A) (P10275 whole entry T878A, stated change not applied): as the sequence (P10275 whole entry) above, with T878A counted along it
Chain of Protein cereblon/Androgen receptor (Homo sapiens, UniProt P10275+Q96SW2, T878A) (Q96SW2 whole entry, stated change not applied): as the sequence (Q96SW2 whole entry) above

VCaP [22] = test: Antitumor activity against human VCaP cells xenografted in CB17:SCID mouse assessed as tumor growth inhibition at 40 mg/kg, po treated for 37 days relative to control; type: functional; details: 888 h, time 37 day, read-out: TGI

N#Cc1ccc(O[C@H]2CC[C@H](NC(=O)c3ccc(N4CCC(N5CCN(c6ccc7c(c6)C(=O)N(C6CCC(=O)NC6=O)C7=O)CC5)CC4)cc3)CC2)cc1Cl (stereo partly specified)
DC50 [1]: 0.2 nM | half-life [2]: 366 min | AUC(0-t) [3]: 2420 ng·h/mL | Vd [4]: 3 L/kg | Tmax [5]: 4 h | half-life [6]: 336 min | Cmax [7]: 207 ng/mL | AUC(0-t) [8]: 2150 ng·h/mL | F [9]: 30%

CN(c1ccc(C#N)c(Cl)c1)[C@H]1CC[C@H](NC(=O)c2ccc(N3CCC(CN4CCN(c5ccc6c(c5)C(=O)N(C5CCC(=O)NC5=O)C6=O)CC4)CC3)cc2)CC1 (stereo partly specified)
F [9]: 35%

N#Cc1ccc(O[C@H]2CC[C@H](NC(=O)c3ccc(N4CCN(CCCCCNc5ccc6c(c5)C(=O)N(C5CCC(=O)NC5=O)C6=O)CC4)cc3)CC2)cc1Cl (stereo partly specified)
DC50 [1]: 0.9 nM

CN(c1ccc(C#N)c(Cl)c1)[C@H]1CC[C@H](NC(=O)c2ccc(N3CCN(CC4CN(c5ccc6c(c5)C(=O)N(C5CCC(=O)NC5=O)C6=O)C4)CC3)cc2)CC1 (stereo partly specified)
F [9]: 30%

N#Cc1ccc(O[C@H]2CC[C@H](NC(=O)c3ccc(NCCCCCCCCCNc4ccc5c(c4)C(=O)N(C4CCC(=O)NC4=O)C5=O)cc3)CC2)cc1Cl (stereo partly specified)
DC50 [1]: 3.2 nM

N#Cc1ccc(O[C@H]2CC[C@H](NC(=O)c3ccc(N4CCN(C5CN(c6ccc7c(c6)C(=O)N(C6CCC(=O)NC6=O)C7=O)C5)CC4)cc3)CC2)cc1Cl (stereo partly specified)
DC50 [1]: 0.1 nM

N#Cc1ccc(O[C@H]2CC[C@H](NC(=O)c3ccc(N4CCN(C5CCN(c6ccc7c(c6)C(=O)N(C6CCC(=O)NC6=O)C7=O)CC5)CC4)cc3)CC2)cc1Cl (stereo partly specified)
DC50 [1]: 0.3 nM

N#Cc1ccc(O[C@H]2CC[C@H](NC(=O)c3ccc(NCCCCCCCNc4ccc5c(c4)C(=O)N(C4CCC(=O)NC4=O)C5=O)cc3)CC2)cc1Cl (stereo partly specified)
DC50 [1]: 0.7 nM

CN(c1ccc(C#N)c(Cl)c1)[C@H]1CC[C@H](NC(=O)c2ccc(N3CCN(C4CCN(c5ccc6c(c5)C(=O)N(C5CCC(=O)NC5=O)C6=O)CC4)CC3)cc2)CC1 (stereo partly specified)
Vd [4]: 2.6 L/kg | F [9]: 29% | pIC50 (VCaP [10]): 9.10 | pIC50 (LNCaP): 7.65 | inhibition (VCaP [11]): Active | concentration at 6 h [12]: 37 ng/mL | concentration at 24 h [13]: 38 ng/mL | concentration at 6 h [14]: 58 ng/g | concentration at 24 h [15]: 83 ng/g | concentration at 6 h [16]: 120 ng/g | concentration at 24 h [17]: 176 ng/g | inhibition in vivo at 10 mg/kg (VCaP [18]): 74% | inhibition in vivo at 10 mg/kg (VCaP [19]): 70% | inhibition in vivo at 10 mg/kg (VCaP [20]): 20% | DC50 [21]: 0.4 nM

CC1(C)C(=O)N(c2ccc(C#N)c(C(F)(F)F)c2)C(=S)N1c1ccc(C(=O)N2CCN(C3CCN(c4ccc5c(c4)C(=O)N(C4CCC(=O)NC4=O)C5=O)CC3)CC2)c(F)c1 (stereo unspecified)
pIC50 (VCaP [10]): < 6.00

CN1CCN(c2ccc(C(=O)N[C@H]3CC[C@H](N(C)c4ccc(C#N)c(Cl)c4)CC3)cc2)CC1
pIC50 (VCaP [10]): 7.21

N#Cc1ncc(N2C(=O)C3(CCC3)N(c3ccc(C(=O)N4CCN(C5CCN(c6ccc7c(c6)C(=O)N(C6CCC(=O)NC6=O)C7=O)CC5)CC4)c(F)c3)C2=S)cc1C(F)(F)F (stereo unspecified)
pIC50 (VCaP [10]): < 6.00

CNC(=O)c1ccc(N2C(=S)N(c3ccc(C#N)c(C(F)(F)F)c3)C(=O)C2(C)C)cc1F [ENZALUTAMIDE]
inhibition in vivo at 40 mg/kg (VCaP [22]): 45%

N#Cc1ccc(N[C@H]2CC[C@H](NC(=O)c3ccc(N4CCC(N5CCN(c6ccc7c(c6)C(=O)N(C6CCC(=O)NC6=O)C7=O)CC5)CC4)cc3)CC2)cc1Cl (stereo partly specified)
pIC50 (VCaP [10]): 7.78
